Measured values from different studies.
Lines come from different studies, so protocols differ.
MAOB: Amine oxidase [flavin-containing] B (MAOB, Homo sapiens, UniProt P27338)

SMILES	target	test	setting	quantity	result
C#Cc1cc(-c2cc(Nc3nc(N[C@@H](C)c4ccc(F)cn4)ncc3Cl)n[nH]2)ccc1C=O	Dual specificity tyrosine-phosphorylation-regulated kinase 4 (DYRK4, Homo sapiens, UniProt Q9NR20)	enzyme activity, inhibitor	0.2 µM	inhibition	4.78%
COc1ccc2oc(-c3ccc4nc(N)oc4c3)c/c(=N\c3ccccc3NC(=O)CCN)c2c1	Phosphatidylinositol 3-kinase C2 domain-containing subunit gamma (PIK3C2G, Homo sapiens, UniProt O75747)	binding	1 µM	remaining binding	37%
O=C(Nc1cccc(F)c1)c1ccc2c(c1)C(=O)NC2=O	MAOB	enzyme activity, inhibitor	1 µM	inhibition	< 5%
CCCCC(=O)Nc1ccc(-c2ccc3ncn(CCC)c(=O)c3c2)cn1	Serine/threonine-protein kinase NLK (NLK, Homo sapiens, UniProt Q9UBE8)	binding, competition with immobilised ligand	0.5 µM	remaining binding	92%
O=C(Nc1ccc(Cl)c(Br)c1)c1ccc2c(c1)C(=O)NC2=O	MAOB	enzyme activity, inhibitor	1 µM	inhibition	97.5%
NC/C(=C\F)COc1cccc(Cn2c(=S)[nH]c(=O)c3[nH]cnc32)c1	MAOB	enzyme activity, inhibitor	200 pM	inhibition	29.1%
C[C@]1(O)CCCN(c2nc(Nc3ccc(S(=O)(=O)N[C@H]4CC[C@H](CN5CCN(c6ccc(C7CCC(=O)NC7=O)cc6F)CC5)CC4)cc3F)ncc2C(F)(F)F)C1 (stereo partly shown)	NUAK family SNF1-like kinase 2 (NUAK2, Homo sapiens, UniProt Q9H093)	binding, competition with immobilised ligand	1 µM	remaining binding	45%
C1=C/COCc2cc(ccc2OCCN2CCCC2)Nc2nccc(n2)-c2cccc(c2)COC/1	Tyrosine-protein kinase HCK (HCK, Homo sapiens, UniProt P08631)	binding	0.1 µM	remaining binding	100%
Nc1nc2c(ncn2[C@@H]2O[C@H](COP(=O)(O)O)[C@@H](O)[C@H]2O)c(=O)[nH]1	GUK1 (Homo sapiens, UniProt Q16774)	enzyme activity, substrate		Km	14.9 µM
O=C(Nc1ccccc1Br)c1ccc2c(c1)C(=O)NC2=O	MAOB	enzyme activity, inhibitor	1 µM	inhibition	< 5%
O=C(N[C@@H](CSCc1nc2cc([N+](=O)[O-])ccc2[nH]1)C(=O)NO)c1ccccc1	Lactoylglutathione lyase (GLO1, Homo sapiens, UniProt Q04760)	enzyme activity, inhibitor	1 µM	inhibition	13.6%
COc1cccc(NC(=O)c2ccc3c(c2)C(=O)NC3=O)c1	MAOB	enzyme activity, inhibitor	1 µM	inhibition	< 5%
C[C@H](NC(=O)C(=O)Nc1ccccc1C(C)(C)C)C(=O)N[C@@H](CC(=O)O)C(=O)COc1c(F)c(F)cc(F)c1F	Caspase-1 (Casp1, Mus musculus, UniProt P29452)	enzyme activity, inhibitor		kinact/KI	4.27e+06 M⁻¹ s⁻¹
